Measurements published in publication PMC8929358 (Pharmacology Research & Perspectives, 2021).
Entries after “also recorded” stand apart in the source; their conditions may differ. Read-outs that look alike come from different tables or passages of the source. Each block holds one compound with its values, some of them ahead of it.

Columns and labels:
[1] = format: in vivo, rat; details: plasma; for Tmax: median (range)
rat soluble COMT = biological target: T1, rat soluble COMT (Rattus norvegicus, UniProt P22734); test: COMT activity; format: biochemical; details: for Effect upon COMT activity: up to 3000 nM
T1 sequence (P22734 1-221 isoform P22734-2): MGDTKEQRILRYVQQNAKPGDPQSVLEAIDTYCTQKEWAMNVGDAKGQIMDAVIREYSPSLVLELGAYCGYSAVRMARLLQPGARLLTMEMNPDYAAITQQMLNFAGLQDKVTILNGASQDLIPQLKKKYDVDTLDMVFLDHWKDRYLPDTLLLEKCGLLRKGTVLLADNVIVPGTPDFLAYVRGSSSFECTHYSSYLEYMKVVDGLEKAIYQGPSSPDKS

HLS9, HIS9, and SULT1A1 = test: Inhibition of opicapone sulfation, result in words for all enzyme sources; format: biochemical, human; details: acetaminophen 1–500 μM; quercetin and 2,6-dichloro-4-nitrophenol 0.05–100 μM
[2] = format: in vivo, rat; details: oral 100 mg/kg; for Feces, % of administered dose: feces pools 0–48 h
Summary of the method: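 In Sprague Dawley rats given 100 mg/kg [14C]-labelled compound (100 μCi/kg) orally in 0.2% HPMC, heparinized blood was taken by cardiac puncture at 2–168 h. Plasma was precipitated with MeOH/ACN (50:50), dried under N2 and reconstituted. Urine (0–6, 6–24 h) and feces (0–12, 12–24, 24–48 h) were pooled and stored at −80°C. Analysis used accurate-mass LC-MS with offline radiodetection.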

[3] = rat, po, 1 g/kg, t max, oral 1 g/kg opicapone

Amount detected in circulation ([1]; oral 1 g/kg opicapone): only traceable amounts
SMILES: Cc1nc(Cl)c(-c2noc(-c3cc(O[C@@H]4O[C@H](C(=O)O)[C@@H](O)[C@H](O)[C@H]4O)c(O)c([N+](=O)[O-])c3)n2)c(C)c1Cl [BIA 9‐1107, (2S,3S,4S,5R,6S)-6-(5-(3-(2,5-dichloro-4,6-dimethylpyridin-3-yl)-1,2,4-oxadiazol-5-yl)-2-hydroxy-3-nitrophenoxy)-3,4,5-trihydroxy-tetrahydro-2H-pyran-2-carboxylic acid]

Effect upon COMT activity (rat soluble COMT): no modulatory effect
SMILES: CC(=O)Nc1cc(C(=O)O)cc(O)c1O [BIA 9‐3752, 3-acetamido-4,5-dihydroxybenzoic acid]

Inhibition of the sulfate conjugation of opicapone (HLS9, HIS9, and SULT1A1): No inhibition
SMILES: CC(=O)Nc1ccc(O)cc1 [acetaminophen]

C max ([1]; oral 1 g/kg opicapone, mean (SD)): 58.2 (32.6) ng/ml
AUC0–t ([1]; oral 1 g/kg opicapone, mean (SD), sampling to 48 h): 1322.5 (503.5) ng.h/ml
Tmax ([1]; oral 1 g/kg opicapone): 16 (8–24) h
SMILES: Cc1nc(Cl)c(-c2noc(-c3cc(OS(=O)(=O)O)c(O)c([N+](=O)[O-])c3)n2)c(C)c1Cl.c1ccncc1 [BIA 9‐1105, pyridinium 5-(3-(2,5-dichloro-4,6-dimethylpyridin-3-yl)-1,2,4-oxadiazol-5-yl)-2-hydroxy-3-nitrophenyl sulfate]

Feces, % of administered dose ([2]; ND = not detected): 1.87%
SMILES: Nc1cc(C(=O)O)cc(O)c1O [BIA 9‐3721, 3-amino-4,5-dihydroxybenzoic acid]

Feces, % of administered dose ([2]; ND = not detected, 100 mg/kg): 1.14%
Detectable in the circulation up to (time post-dose) ([2]; plasma): 8 h
AUC(0-t) ([1]; rat, po, 1 g/kg): 4080 ng·h/mL
Cmax ([1]; rat, po, 1 g/kg): 381 ng/mL
Tmax [1, 3]: 4 h
IC50 (rat soluble COMT): 128 nM
Effect upon COMT activity (rat soluble COMT): active in inhibiting the enzyme
SMILES: Cc1nc(Cl)c(-c2noc(-c3cc(O)c(O)c([N+](=O)[O-])c3)n2)c(C)c1Cl [BIA 9‐1079, 5-(3-(2,5-dichloro-4,6-dimethylpyridin-3-yl)-1,2,4-oxadiazol-5-yl)-3-nitrobenzene-1,2-diol]

IC50 (rat soluble COMT): 429 nM
SMILES: COc1c(O)cc(-c2nc(-c3c(C)c(Cl)c(C)[n+]([O-])c3Cl)no2)cc1[N+](=O)[O-] [BIA 9‐1104, 2,5-dichloro-3-(5-(3-hydroxy-4-methoxy-5-nitrophenyl)-1,2,4-oxadiazol-3-yl)-4,6-dimethylpyridine 1-oxide]
Effect upon COMT activity (rat soluble COMT): active in inhibiting the enzyme; also recorded: endowed with activity in inhibiting COMT

Inhibition of the sulfate conjugation of opicapone (HLS9, HIS9, and SULT1A1): completely inhibited
SMILES: O=c1c(O)c(-c2ccc(O)c(O)c2)oc2cc(O)cc(O)c12 [Quercetin, quercetin]

Urine, % of administered dose ([2]; urine pools 0–24 h, ND = not detected): 0.85%
Cmax ([1]; rat, po, 1 g/kg): 4290 ng/mL
SMILES: Cc1c(Cl)c(C)[n+]([O-])c(Cl)c1-c1noc(-c2cc(O[C@@H]3O[C@H](C(=O)O)[C@@H](O)[C@H](O)[C@H]3O)c(O)c([N+](=O)[O-])c2)n1 [BIA 9‐1106, 3-(5-(3-((2S,3R,4S,5S,6S)-6-carboxy-3,4,5-trihydroxytetrahydro-2H-pyran-2-yloxy)-4-hydroxy-5-nitrophenyl)-1,2,4-oxadiazol-3-yl)-2,5-dichloro-4,6-dimethylpyridine 1-oxide]

SMILES: O=[N+]([O-])c1cc(Cl)c(O)c(Cl)c1 [DCNP, 2,6‐dichloro‐4‐nitrophenol]
Inhibition of the sulfate conjugation of opicapone (HLS9, HIS9, and SULT1A1): completely inhibited

AUC(0-t) ([1]; rat, po, 1 g/kg): 7920 ng·h/mL
Cmax ([1]; rat, po, 1 g/kg): 1420 ng/mL
Tmax [1, 3]: 1.5 h
Effect upon COMT activity (rat soluble COMT): no modulatory effect
SMILES: COc1cc(-c2nc(-c3c(C)c(Cl)c(C)[n+]([O-])c3Cl)no2)cc([N+](=O)[O-])c1O [BIA 9‐1100, 2,5-dichloro-3-(5-(4-hydroxy-3-methoxy-5-nitrophenyl)-1,2,4-oxadiazol-3-yl)-4,6-dimethylpyridine 1-oxide]
